Screening results deposited in PubChem by several laboratories.
STAT1 activator = increases IFN-gamma driven STAT1 reporter signal. NIH 3T3 STAT1-luciferase reporter, luminescence; 100% = IFN-gamma alone, no compound. activation (% of control), % at 5.5 µM. 200,000 compounds, 2.6% hits. AID 932;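 active means activation above the screen-wide mean activation plus 3 SD, cut at about 130% in these data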;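 further: raw ratio to IFN-gamma control signal so 100% means no change and 0% no light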
STAT3 inh = STAT3 signaling inhibition. U3A cells, IL-6 STAT3-luciferase reporter, luminescence; host cell line lacks STAT1. AID 862. inhibition, % at 5.5 µM. 190,000 compounds, 0.89% hits;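 active means inhibition above the mean inhibition across all screened compounds plus 3 SD, cut at about 44% in these data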;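 further: 0% = DMSO only wells and 100% = 100 µM nifuroxazide control wells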
APP 5'UTR act = activates APP 5'UTR luciferase reporter. SH-SY5Y APP 5'UTR luciferase reporter, luminescence; zero percent = DMSO vehicle wells. activation, % at 2 µM. 190,000 compounds, 1% hits;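 active means activation above a set limit, based on mean plus 3 SD of controls, cut at about 140% in these data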
NF-kB expr up = raises NF-kB expression in human neuronal cells; NF-kB reporter expression; stronger effect = higher value; fold change at 12.5 µM; 190,000 compounds, 1.6% hits; AID 1239; in the data active means fold change above about 3.3
STAT1 inh = STAT1 signaling inhibition. inhibition, % at 5.5 µM. AID 920. 200,000 compounds, 0.35% hits. NIH 3T3 STAT1-luciferase reporter, IFN-gamma, luminescence;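 active means inhibition above a set limit, the mean inhibition across all tested compounds plus 3 SD, cut at about 34% in these data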;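 further: 0% = IFN-gamma with DMSO and 100% = IFN-gamma with 300 µM nifuroxazide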
STAT3 activator = increases IL-6 driven STAT3 reporter signal | 190,000 compounds, 0.91% hits | U3A cells, IL-6 STAT3-luciferase reporter, luminescence; 100% = signal with IL-6 EC80 alone | activation (% of control), % at 5.6 µM | AID 871;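 active means activation above the screen-wide mean of compound activation plus 3 SD, cut at about 130% in these data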;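 further: 0% = background luminescence of wells with medium and substrate only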
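Assay system – human STAT1-deficient U3A cells with stable STAT3-luciferase reporter · Also added – IL-6 (33 ng/mL) · Schedule – compound 1 h, then IL-6 6 h at 37 °C · Technique – reporter luminescence signal · Evaluation – % activation versus median of IL-6-stimulated wells · Benchmarks – IL-6-only wells as 100% reference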
* = called active by the depositor; nt = no result shown. An excerpt weighted towards active compounds, which were near 4.9% of everything screened.

SMILES	STAT1 activator	STAT3 inh	APP 5'UTR act	NF-kB expr up	STAT1 inh	STAT3 activator
CC1=C/C(=N\NC(=S)NCc2ccccc2)CC1	110	2	13	nt	-11	104
COc1ccc(-c2cc(-c3ccc(OC)cc3)nc(-c3ccc4c(c3)NC(=O)CO4)c2)cc1	93	1	-8	1.1	8	100
Cc1ccc2nc(-c3ccccc3)c(CC(=O)O)c(C(=O)O)c2c1	98	-26	8	1.6	1	122
O=C1c2ccccc2C(=O)N1c1ccc(Cl)cn1	96	14	7	1.1	4	89
O=c1oc2ccccc2c(Nc2ccc3ccccc3c2)c1[N+](=O)[O-]	90	-33	2	1	11	133*
COc1ccc(-c2cc(=O)oc3cc(OC(=O)C4CCCCC4)c(Cl)cc23)cc1	99	-11	-15	0.73	1	109
COCCNC(=O)c1cc2c(-c3ccccc3F)nn(C)c2s1	100	15	32	1.2	-2	91
COc1ccc(Nc2nc(-c3c(C)nc4ncccn34)cs2)cc1	73	13	-94	1	29	94
COc1ccc2sc(NC(=O)c3ccco3)nc2c1	66	84*	131	2.5	38*	34
CC(=O)Nc1ccc(NC(=S)Nc2ccccc2)cc1	99	6	15	1.1	3	103
Fc1ccc(/C=N/Nc2ccccn2)cc1	117	1	49	2	-19	97
CC(=O)c1ccc(Nc2ccc(-c3ccccc3F)nn2)cc1	142*	19	146*	6.9*	-47	85
C(#Cc1ccccc1)Cn1nnc2ccccc21	134*	14	42	1.8	-37	93
COc1ccc2c3c(cccc13)C(=O)N(O)C2=O	97	-13	-10	7.1*	3	113
Cc1ccc(C(=O)Nc2ccc(F)cc2)o1	109	8	20	1.6	-11	96
CCOC(=O)Cc1ccc(NC(=O)c2ccc(C(C)(C)C)cc2)cc1	67	96*	-71	0.36	38*	20
CCC(C)(C)n1nnnc1C(c1cccnc1)N1CCN(c2cccc(C(F)(F)F)c2)CC1 (configuration not stated)	97	-6	-9	0.79	4	110
CCCCCCNC(=O)c1c(N)n(/N=C/c2ccco2)c2nc3ccccc3nc12	135*	-10	-6	nt	-38	108
O=S(=O)(NCCCN1CCOCC1)c1ccc2ccccc2c1	85	8	11	1.1	16	98
COC(=O)c1sccc1OCc1cccc(OC)c1	102	15	13	1.4	-3	91
CCNc1nc(-c2ccc(Cl)cc2)cs1	149*	17	148*	3.8*	-51	90
Cn1ccnc1SCc1cn2cc(Br)ccc2n1	117	43	164*	2.3	-18	68
CCOC(=O)Cn1nc(-c2ccc(Cl)cc2)cc1N	115	4	12	1.3	-16	100
CCc1nnc(NC(=O)c2cccc(OC)c2)s1	137*	18	101	2.7	-40	86
Cc1ccc(C(=O)N/C(=C\c2ccccc2)C(=O)NCc2cccnc2)cc1	102	-4	10	1	-2	106
SMILES	STAT1 activator	STAT3 inh	APP 5'UTR act	NF-kB expr up	STAT1 inh	STAT3 activator
O=C(CC(Nc1ccc(F)cc1)C(=O)O)c1ccccc1 (configuration not stated)	148*	54*	89	5.7*	-52	55
COc1cc(C(=O)NCc2nnc(SCC(=O)Nc3ccc4c(c3)OCO4)o2)cc(OC)c1OC	103	13	-6	1.4	-4	92
O=C(/C=C/c1c(Cl)nc2ccccn12)Nc1ccc(F)cc1	111	24	3	0.59	-12	86
CC(C)CNC(=O)c1ccc(COc2ccc(Cl)cc2Cl)o1	100	-9	-6	0.98	0	111
O=C1CC(c2ccc(F)cc2)Sc2ccccc2N1 (configuration not stated)	108	-38	-8	1.1	-9	135*
Cc1ccccc1/C=N/Nc1nc2ccccc2[nH]1	103	19	94	1	-5	87
c1ccc2nc(-c3nc4ccccc4o3)ccc2c1	64	80*	115	1.1	38*	36
O=C(COC(=O)c1ccccc1NC(=O)c1ccco1)NCc1ccc2c(c1)OCO2	102	8	7	1.2	-2	99
